For 23 compounds, Ki, Activity and Ratio Ki results are on record in ChEMBL document CHEMBL2169854, “New insight into the central benzodiazepine receptor-ligand interactions: design, synthesis, biological evaluation, and molecular modeling of 3-substituted 6-phenyl-4H-imidazo[1,5-a][1,4]benzodiazepines and related compounds” (J Med Chem, 2011).

Active and inactive are the calls of the source. No cut-off for these calls is given here. Some results are limits rather than exact numbers.

Assay [1] in a line: Displacement of [3H]flumazenil from central benzodiazepine receptor in bovine cortical membrane after 90 mins by beta liquid scintillation counting. The format is cell membranes, Bos taurus. Put shortly:
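At least six concentrations spanning 3 log units were tested in 2% DMSO. Ki was obtained by Cheng–Prusoff (Kd 0.85 nM bovine, 0.91 nM human), mean of three determinations.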
(Displacement assays read how much labelled ligand stays bound in the presence of the test substance.)

For assay [2], the species on record is Rattus norvegicus. The experiment in a line: Antagonist activity at central benzodiazepine receptor in Sprague-Dawley rat cerebrocortical synaptoneurosomes assessed as effect on GABA-induced [36]chloride ion flow after 10 seconds by beta liquid scintillation counting. In kind it is functional. Put shortly:
(§1)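 Cerebral cortex from male Sprague-Dawley rats was homogenised and filtered, and synaptoneurosomes were washed in HEPES pH 7 buffer (145 mM NaCl, 5 mM KCl, 5 mM MgCl2, 1 mM CaCl2, 10 mM glucose). Aliquots of 1.5–2 mg protein were preincubated 10 min at 30 C. Drug was added with 0.2 μCi 36Cl−, uptake was stopped at 10 s, and filter-bound radioactivity was counted by scintillation.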

Assay [3] in a line: Displacement of [3H]flumazenil from central benzodiazepine receptor in human cortical membrane after 90 mins by beta liquid scintillation counting. The format is cell membranes.
Assay [4] is filed under the species Bos taurus. Description: Ratio of Ki for central benzodiazepine receptor in bovine cortical membrane to Ki for central benzodiazepine receptor in bovine cortical membrane in presence of 50 uM GABA. The format is cell membranes.
The species entered for assay [5] is Homo sapiens. Description: Ratio of Ki for central benzodiazepine receptor in human cortical membrane to Ki for central benzodiazepine receptor in human cortical membrane in presence of 50 uM GABA. The format is cell membranes.
Assay [6] deals with T1, GABA-A receptor; alpha-1/beta-2/gamma-2 (Homo sapiens) (UniProt P14867+P47870+P18507). The experiment in a line: Modulation of human recombinant GABA-A alpha1beta2gamma2L receptor expressed in Xenopus laevis oocytes assessed as effect on GABA-induced chloride current at 0.01 uM incubated 60 seconds before addition of GABA measured after 30 seconds at holding potential -70 mV by two-microelectrode voltage clamp technique relative to control. The format is cell-based. The following applies: Oocyte.

In assay [7] the target is T1, GABA-A receptor; alpha-1/beta-2/gamma-2 (Homo sapiens). The experiment in a line: Modulation of human recombinant GABA-A alpha1beta2gamma2L receptor expressed in Xenopus laevis oocytes assessed as effect on GABA-induced chloride current at 0.1 uM incubated 60 seconds before addition of GABA measured after 30 seconds at holding potential -70 mV by two-microelectrode voltage clamp technique relative to control. In kind it is cell-based. The following applies: Oocyte.

Assay [8] shares this target. Description: Modulation of human recombinant GABA-A alpha1beta2gamma2L receptor expressed in Xenopus laevis oocytes assessed as effect on GABA-induced chloride current at 1 uM incubated 60 seconds before addition of GABA measured after 30 seconds at holding potential -70 mV by two-microelectrode voltage clamp technique relative to control. The format is cell-based. The following applies: Oocyte.

The target is the same in assay [9]. Description: Modulation of human recombinant GABA-A alpha1beta2gamma2L receptor expressed in Xenopus laevis oocytes assessed as effect on GABA-induced chloride current at 10 uM incubated 60 seconds before addition of GABA measured after 30 seconds at holding potential -70 mV by two-microelectrode voltage clamp technique relative to control. In kind it is cell-based. The following applies: Oocyte.

The target of assay [10] is T2, GABA A receptor alpha-1/beta-1/gamma-2 (Homo sapiens) (UniProt P14867+P18507+P18505). Description: Modulation of human recombinant GABA-A alpha1beta1gamma2L receptor expressed in Xenopus laevis oocytes assessed as effect on GABA-induced chloride current at 1 uM incubated 60 seconds before addition of GABA measured after 30 seconds at holding potential -70 mV by two-microelectrode voltage clamp technique relative to control. The following applies: Oocyte. In kind it is cell-based.

For assay [11], the target named is T2, GABA A receptor alpha-1/beta-1/gamma-2 (Homo sapiens). Description: Modulation of human recombinant GABA-A alpha1beta1gamma2L receptor expressed in Xenopus laevis oocytes assessed as effect on GABA-induced chloride current at 10 uM incubated 60 seconds before addition of GABA measured after 30 seconds at holding potential -70 mV by two-microelectrode voltage clamp technique relative to control. The following applies: Oocyte. The format is cell-based.

The test system of assay [12] is Oocyte. Description: Modulation of human recombinant GABA-A alpha5beta2gamma2L receptor expressed in Xenopus laevis oocytes assessed as effect on GABA-induced chloride current at 1 uM incubated 60 seconds before addition of GABA measured after 30 seconds at holding potential -70 mV by two-microelectrode voltage clamp technique relative to control. The format is cell-based.

Assay [13] has as its system Oocyte. The experiment in a line: Modulation of human recombinant GABA-A alpha5beta2gamma2L receptor expressed in Xenopus laevis oocytes assessed as effect on GABA-induced chloride current at 10 uM incubated 60 seconds before addition of GABA measured after 30 seconds at holding potential -70 mV by two-microelectrode voltage clamp technique relative to control. In kind it is cell-based.

In assay [14] the target is T1, GABA-A receptor; alpha-1/beta-2/gamma-2 (Homo sapiens). The experiment in a line: Antagonist at human recombinant GABA-A alpha1beta2gamma2L receptor expressed in Xenopus laevis oocytes assessed as blockade of diazepam-induced potentiation of GABA-induced chloride current at 10 uM incubated 60 seconds before addition of GABA measured after 30 seconds at holding potential -70 mV by two-microelectrode voltage clamp technique. The following applies: Oocyte. The format is functional, cell-based. The essentials:
(§2)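 Oocytes expressing human α1β2γ2L, α2β1γ2L or α5β2γ2L receptors were clamped at −70 mV. Compound at 10 μM was tested against the enhancement of the GABA EC10 response by 1.0 μM diazepam, with 60 s preapplication and 30 s coapplication. The response was expressed as percent potentiation, from 2–3 oocytes.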

The target in assay [15] is T2, GABA A receptor alpha-1/beta-1/gamma-2 (Homo sapiens). The experiment in a line: Antagonist at human recombinant GABA-A alpha1beta1gamma2L receptor expressed in Xenopus laevis oocytes assessed as blockade of diazepam-induced potentiation of GABA-induced chloride current at 10 uM incubated 60 seconds before addition of GABA measured after 30 seconds at holding potential -70 mV by two-microelectrode voltage clamp technique. The format is functional, cell-based. The following applies: Oocyte.

Assay [16] has as its system Oocyte. The experiment in a line: Antagonist at human recombinant GABA-A alpha5beta2gamma2L receptor expressed in Xenopus laevis oocytes assessed as blockade of diazepam-induced potentiation of GABA-induced chloride current at 10 uM incubated 60 seconds before addition of GABA measured after 30 seconds at holding potential -70 mV by two-microelectrode voltage clamp technique. In kind it is functional, cell-based. Put shortly:
as §2

Assay [17] deals with Mus musculus. Description: Anxiolytic effect in mouse assessed as increase in time spent in light compartment at 1 mg/kg, ip by light/dark box test. The format is functional, organism-based. More on the design: dose 1 mg/kg. The essentials:
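Male mice were used. Compound was given orally as a suspension in 1% CMC; diazepam was given ip in saline; volume 10 mL/kg. Each mouse was placed in the lit side of a two-compartment light/dark box and observed for 5 min, scoring time in the light and transfers. Groups were compared by ANOVA with Fisher PLSD.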

The test system of assay [18] is Mus musculus. Description: Myorelaxant activity in mouse assessed as motor coordination measuring number of falls at 1 mg/kg, ip measured for 30 seconds after 45 mins of compound administration by rotarod test. The format is functional, organism-based. More on the design: dose 1 mg/kg. For orientation: In the rotarod test animals must keep their balance on a rotating rod.

Assay [19] is filed under the species Rattus norvegicus. The experiment in a line: Agonist activity at central benzodiazepine receptor in Sprague-Dawley rat cerebrocortical synaptoneurosomes assessed as increase in GABA-induced [36]chloride ion flow after 10 seconds by beta liquid scintillation counting. The format is functional. Put shortly: as §1

For orientation: Ki means the dissociation constant of the complex between target and ligand, obtained from inhibition or displacement. Low values mean a stronger hold on the target, high ones a looser hold on the target. `CCOC(=O)c1ncn2c1CN(C)C(=O)c1cc(F)ccc1-2` [FLUMAZENIL] displayed a Ki in [1] of 1.9 nM. For the same compound, the result in [2] was Active.

Consider `Clc1ccc(C2=NCc3c(-c4nnn[nH]4)ncn3-c3ccc(Cl)cc32)cc1`, for which, in assay [1], the Ki was more than 10000 nM.

Regarding `N#Cc1ncn2c1CN=C(c1ccc(Cl)cc1)c1cc(Cl)ccc1-2`, affinity in assay [1] was put at a Ki of 1650 nM.

`CN(C)C(=O)c1ncn2c1CN=C(c1ccc(Cl)cc1)c1cc(Cl)ccc1-2` came in with a Ki in assay [1] of more than 10000 nM.

`CC(C)(C)OC(=O)c1ncn2c1CN=C(c1ccc(Cl)cc1)c1cc(Cl)ccc1-2` showed a Ki in assay [1] of 1300 nM.

`CCOC(=O)c1ncn2c1CN=C(c1ccc(Cl)cc1)c1cc(Cl)ccc1-2`: the Ki in assay [1] amounted to 236 nM; in assay [3], 210 nM. Besides, in assay [4], the Ratio Ki turned out to be 1.3.

In assay [1], `CCOC(=O)c1ncn2c1CN=C(c1ccc(Cl)cc1)c1ccc3ccccc3c1-2` returned a Ki of more than 10000 nM.

As to `CCOC(=O)c1ncn2c1CN=C(c1cccc3ccccc13)c1cc(Cl)ccc1-2`, the Ki in [1] stood at 186 nM; in [3], 216 nM. Moreover, the Ratio Ki in assay [4] is 1.3.

The compound `O=C1OCCC2N=C(c3ccccc3)c3ccccc3-n3cnc1c32` (stereo unspecified) gave an inhibition constant (Ki) in assay [1] of 283 nM. The Ratio Ki in [4] is 0.95.

In the case of `CCOC(=O)c1ncn2c1C(C)N=C(c1ccc(F)cc1)c1cc(F)ccc1-2` (stereo unspecified), the Ki turned out to be 510 nM in [1] and 550 nM in assay [3]. In assay [4], the Ratio Ki turned out to be 1.19.

On to `CCOC(=O)c1ncn2c1CN=C(c1ccc(OC)cc1)c1ccccc1-2`, for which the results for the Ki in [1] and in assay [3] were 110 nM and 120 nM, respectively. Further, the Ratio Ki in assay [4] came out at 0.78.

`CNC(=O)c1ncn2c1CN=C(c1ccc(Cl)cc1)c1cc(Cl)ccc1-2` showed a Ki in [1] of more than 10000 nM.

On to `CCOC(=O)c1ncn2c1CN=C(c1ccc(OC)cc1)c1cc(Cl)ccc1-2`, for which the Ki was 210 nM in assay [1] and 227 nM in [3].

On to `CCOC(=O)c1ncn2c1CN=C(c1cccc([N+](=O)[O-])c1)c1cc(Cl)ccc1-2`, for which the Ki turned out to be 1.7 nM in assay [1] and 2.3 nM in assay [3]. The figures for the Ratio Ki in assay [4] and in [5] were 0.99 and 0.98, respectively. In addition, the outcome in assay [2] was Active.

On to `CCOC(=O)c1ncn2c1CN=C(c1ccc(C)cc1)c1cc(Cl)ccc1-2`, for which the Ki in assay [1] is 199 nM; in [3], 178 nM. The Ratio Ki in [4] is 1.05.

Turning to `CCOC(=O)c1ncn2c1CN=C(c1ccc(Cl)cc1)c1ccccc1-2`, the Ki in assay [1] turned out to be 12.7 nM; in assay [3], 22.5 nM. In addition, the Ratio Ki in [4] amounted to 0.84; in assay [5], 0.87. The outcome in [2], in assay [14], in assay [15] and in assay [16] was Active. Further, the Activity is 13% in assay [6]; 1% in assay [7]; 3.6% in assay [8]; 6.3% in [9]; -7% in assay [10]; -18% in assay [11]. For the same compound, the Activity in assay [12] was -0.5%; in assay [13], 0%.

Take `CN1C(=O)CN=C(c2ccccc2)c2cc(Cl)ccc21`: the result in assay [17] and in assay [18] was Active.

On to `CCOC(=O)c1ncn2c1CN=C(c1ccc(F)cc1)c1cc(Cl)ccc1-2`, for which the Ki in assay [1] amounted to 188 nM; in assay [3], 212 nM. Further, the Ratio Ki in [4] was determined as 1.25.

In the case of `CN1C(=O)CN=C(c2ccccc2F)c2cc([N+](=O)[O-])ccc21` [FLUNITRAZEPAM], the figures for the Ki in assay [1] and in assay [3] were 5.17 nM and 6.5 nM, respectively. For the same compound, the Ratio Ki in assay [4] was found to be 1.68; in assay [5], 1.6. Further, in [19], the result was Active.

Turning to `CCOC(=O)c1ncn2c1C(C)N=C(c1ccccc1)c1ccccc1-2` (stereo unspecified), the Ki in assay [1] was found to be 453 nM; in [3], 750 nM. The Ratio Ki in [4] worked out at 1.3.

`CCOC(=O)c1ncn2c1CN=C(c1cccc([N+](=O)[O-])c1)c1cc(F)ccc1-2`: the Activity in assay [8] was 14%; in assay [9], -24%; in assay [10] it was 10%; in assay [11] it was -3.3%; in assay [12], 27%; in assay [13], -2.5%. For the same compound, the outcome in assay [14], in [15] and in [16] was Active.

`NC(=O)c1ncn2c1CN=C(c1ccc(Cl)cc1)c1cc(Cl)ccc1-2`: the Ki in assay [1] was more than 10000 nM.

Regarding `CCOC(=O)c1ncn2c1CN=C(c1ccc(F)cc1)c1ccccc1-2`, the Ki in assay [1] worked out at 11.5 nM; in assay [3], 20.8 nM. Further, the Ratio Ki in assay [4] came out at 0.77; in assay [5] it was 0.96. The result in assay [2] was Active.
